Data as given in ChEMBL document CHEMBL2321761, “Discovery of novel dual inhibitors of the wild-type and the most prevalent drug-resistant mutant, S31N, of the M2 proton channel from influenza A virus” (J Med Chem, 2013).

Tested on: Influenza A virus
Assay: Inhibition of Influenza A virus wild type M2 proton channel expressed in Xenopus laevis oocyte at 100 uM after 2 mins by two-electrode […] clamp assay
How it was run: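 Full-length AM2 (WT) was expressed in Xenopus oocyte membranes and recorded by two-electrode voltage clamp during low-pH activation. Percent inhibition was read after only 2 min of exposure, before equilibrium was reached. IC50 values from this read-out are apparent kinetic values, not equilibrium dissociation constants.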

Row | Compound | inhibition [%]
1 | c1cn(-c2ccc(CNC34CC5CC(CC(C5)C3)C4)cc2)cn1 | 4
2 | Fc1ccc(CNC23CC4CC(CC(C4)C2)C3)cc1 | 77
3 | COc1ccc(CNC23CC4CC(CC(C4)C2)C3)c(OC)c1 | 16
4 | Oc1ccc(/C=N/C23CC4CC(CC(C4)C2)C3)cc1 | 81
5 | NC(=O)c1ccc(CNC23CC4CC(CC(C4)C2)C3)cc1 | 7
6 | COc1ccc(CNC23CC4CC(CC(C4)C2)C3)c(O)c1 | 56
7 | c1cc2c(cc1CNC13CC4CC(CC(C4)C1)C3)OCO2 | 54
8 | c1cc(-c2nnn[nH]2)ccc1CNC12CC3CC(CC(C3)C1)C2 | 6
9 | c1cc(CNC23CC4CC(CC(C4)C2)C3)ccn1 | 6
10 | COc1ccccc1CNC12CC3CC(CC(C3)C1)C2 | 22
11 | Oc1ccc(CNC23CC4CC(CC(C4)C2)C3)cc1O | 44
12 | c1cc2cn[nH]c2cc1CNC12CC3CC(CC(C3)C1)C2 | 79
13 | N#Cc1ccc(CNC23CC4CC(CC(C4)C2)C3)cc1 | 36
14 | C[C@@H]1[C@@H](/N=C/c2ccc(O)cc2)C[C@H]2C[C@@H]1C2(C)C | 91
15 | COC(=O)[C@H](Cc1cnc[nH]1)NCC12CC3CC(CC(C3)C1)C2 | 27
16 | Oc1ccc(CNC23CC4CC(CC(C4)C2)C3)cc1 | 67
17 | COc1cc(CNC23CC4CC(CC(C4)C2)C3)ccc1O | 76
18 | Oc1ccc(CNC23CC4CC(CC(C4)C2)C3)c(Cl)c1 | 78
19 | CC(=O)Nc1ccc(CNC23CC4CC(CC(C4)C2)C3)cc1 | 3
20 | Oc1cc(F)ccc1CNC12CC3CC(CC(C3)C1)C2 | 87
21 | COc1ccc(CNC23CC4CC(CC(C4)C2)C3)cc1 | 43
22 | Oc1cccc(CNC23CC4CC(CC(C4)C2)C3)c1 | 88
23 | c1ccc(CNC23CC4CC(CC(C4)C2)C3)nc1 | 12

Row | Compound | inhibition [%]
24 | Oc1ccc(CNC23CC4CC(CC(C4)C2)C3)cc1Cl | 78
25 | COc1ccc(CN(C)C23CC4CC(CC(C4)C2)C3)cc1 | 34
26 | COc1cc(O)ccc1CNC12CC3CC(CC(C3)C1)C2 | 0
27 | CS(=O)(=O)c1ccc(CNC23CC4CC(CC(C4)C2)C3)cc1 | 45
28 | Nc1ccc(CNC23CC4CC(CC(C4)C2)C3)cc1 | 31
29 | Oc1ccccc1CNC12CC3CC(CC(C3)C1)C2 | 81
30 | COc1ccc(COC23CC4CC(CC(C4)C2)C3)cc1 | 51
31 | OCc1ccc(CNC23CC4CC(CC(C4)C2)C3)cc1 | 26
32 | c1nc2cc(CNC34CC5CC(CC(C5)C3)C4)ccc2[nH]1 | 26
33 | CC(C)(C)OC(=O)Nc1ccc(CNC23CC4CC(CC(C4)C2)C3)cc1 | 13
34 | COc1ccc(CNC23CC4CC(CC(C4)C2)C3)cc1O | 46
35 | Oc1ccc(CNC23CC4CC(CC(C4)C2)C3)cc1F | 65
36 | C[S+]([O-])c1ccc(CNC23CC4CC(CC(C4)C2)C3)cc1 (stereo unspecified) | 2
37 | c1cnn(-c2ccc(CNC34CC5CC(CC(C5)C3)C4)cc2)c1 | 4
38 | O=[N+]([O-])c1ccccc1CNC12CC3CC(CC(C3)C1)C2 | 48
39 | c1ccc(CNC23CC4CC(CC(C4)C2)C3)cc1 | 77
40 | c1cc(CNC23CC4CC(CC(C4)C2)C3)co1 | 73
41 | CC(=O)c1ccc(CNC23CC4CC(CC(C4)C2)C3)cc1 | 2
42 | NCc1ccc(CNC23CC4CC(CC(C4)C2)C3)cc1 | 3
43 | O=[N+]([O-])c1ccc(CNC23CC4CC(CC(C4)C2)C3)cc1 | 49
44 | OC1CCC(CNC23CC4CC(CC(C4)C2)C3)CC1 (racemic) | 16
45 | Oc1ccc(CNC23CC4CC(CC(C4)C2)C3)c(O)c1 | 64
46 | O=[N+]([O-])c1cc(CNC23CC4CC(CC(C4)C2)C3)ccc1O | 66
